# Measured values taken from ChEMBL document CHEMBL4152287, “Synthesis and characterization of novel classes of PDE10A inhibitors - 1H-1,3-benzodiazoles and imidazo[1,2-a]pyrimidines” (Eur J Med Chem, 2018).
# pIC50: −log10 of the molar value.
# What was measured:
# [1] = biological target: High affinity 3',5'-cyclic-AMP phosphodiesterase 7A (Homo sapiens) (UniProt Q13946); assay: Inhibition of PDE7A (unknown origin) at 100 nM using iFl-cAMP/iFl-cGMP as substrate by mobility shift assay relative to control
# Sequence of High affinity 3',5'-cyclic-AMP phosphodiesterase 7A (Homo sapiens) (Q13946 whole entry): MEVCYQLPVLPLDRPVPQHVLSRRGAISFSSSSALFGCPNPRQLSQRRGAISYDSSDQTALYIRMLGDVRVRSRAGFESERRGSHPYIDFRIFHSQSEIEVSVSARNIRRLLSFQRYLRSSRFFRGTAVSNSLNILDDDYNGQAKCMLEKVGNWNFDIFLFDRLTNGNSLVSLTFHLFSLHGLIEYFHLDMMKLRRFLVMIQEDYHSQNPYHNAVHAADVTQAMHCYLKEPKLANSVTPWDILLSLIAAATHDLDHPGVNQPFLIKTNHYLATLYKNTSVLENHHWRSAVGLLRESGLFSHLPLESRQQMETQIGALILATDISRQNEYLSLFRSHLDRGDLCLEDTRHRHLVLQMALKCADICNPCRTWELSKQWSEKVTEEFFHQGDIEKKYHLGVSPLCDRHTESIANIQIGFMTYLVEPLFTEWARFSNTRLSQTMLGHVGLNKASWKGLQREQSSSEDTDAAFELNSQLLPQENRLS
# [2] = biological target: T1, High affinity cGMP-specific 3',5'-cyclic phosphodiesterase 9A (Homo sapiens, UniProt O76083); assay: Inhibition of recombinant full length human N-terminal GST-tagged PDE9A2 expressed in baculovirus infected Sf9 cells at 100 nM using iFl-cAMP/iFl-cGMP as substrate by mobility shift assay relative to control
# T1 sequence (O76083 whole entry): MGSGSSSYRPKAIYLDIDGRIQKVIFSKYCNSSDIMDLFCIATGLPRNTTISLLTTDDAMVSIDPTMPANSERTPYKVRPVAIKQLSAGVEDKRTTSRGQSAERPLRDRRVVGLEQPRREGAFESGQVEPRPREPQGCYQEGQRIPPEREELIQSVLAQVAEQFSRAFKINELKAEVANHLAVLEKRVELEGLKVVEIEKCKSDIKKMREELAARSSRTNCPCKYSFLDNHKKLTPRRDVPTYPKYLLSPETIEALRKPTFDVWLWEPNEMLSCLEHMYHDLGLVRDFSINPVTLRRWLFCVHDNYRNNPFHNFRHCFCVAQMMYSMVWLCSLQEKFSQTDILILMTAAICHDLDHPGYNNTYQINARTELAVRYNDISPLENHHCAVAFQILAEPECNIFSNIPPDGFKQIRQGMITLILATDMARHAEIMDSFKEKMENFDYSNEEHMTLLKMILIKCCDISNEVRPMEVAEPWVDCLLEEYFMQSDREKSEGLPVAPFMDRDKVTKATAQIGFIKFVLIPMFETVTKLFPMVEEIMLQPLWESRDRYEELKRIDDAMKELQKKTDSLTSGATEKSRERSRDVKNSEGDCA
# [3] = Intrinsic clearance in dog liver microsomes in presence of NADP/G6P/G6P dehydrogenase/MgCl2 by LC/MS analysis; assay type: ADME, Canis lupus familiaris, microsome; settings: read-out: CLH
# Procedure, shortened: (§1)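 Phase-1 liver microsomal stability assay for the named species, with intrinsic clearance reported in µl x min^-1 x mg^-1.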
# [4] = biological target: T2, Dual specificity calcium/calmodulin-dependent 3',5'-cyclic nucleotide phosphodiesterase 1C (Homo sapiens, UniProt Q14123); assay: Inhibition of recombinant human N-terminal GST-tagged PDE1C (2 to 634 residues) expressed in baculovirus infected Sf9 cells at 100 nM using iFl-cAMP/iFl-cGMP as substrate by mobility shift assay relative to control
# T2 sequence (Q14123 whole entry, the tested form may be a part): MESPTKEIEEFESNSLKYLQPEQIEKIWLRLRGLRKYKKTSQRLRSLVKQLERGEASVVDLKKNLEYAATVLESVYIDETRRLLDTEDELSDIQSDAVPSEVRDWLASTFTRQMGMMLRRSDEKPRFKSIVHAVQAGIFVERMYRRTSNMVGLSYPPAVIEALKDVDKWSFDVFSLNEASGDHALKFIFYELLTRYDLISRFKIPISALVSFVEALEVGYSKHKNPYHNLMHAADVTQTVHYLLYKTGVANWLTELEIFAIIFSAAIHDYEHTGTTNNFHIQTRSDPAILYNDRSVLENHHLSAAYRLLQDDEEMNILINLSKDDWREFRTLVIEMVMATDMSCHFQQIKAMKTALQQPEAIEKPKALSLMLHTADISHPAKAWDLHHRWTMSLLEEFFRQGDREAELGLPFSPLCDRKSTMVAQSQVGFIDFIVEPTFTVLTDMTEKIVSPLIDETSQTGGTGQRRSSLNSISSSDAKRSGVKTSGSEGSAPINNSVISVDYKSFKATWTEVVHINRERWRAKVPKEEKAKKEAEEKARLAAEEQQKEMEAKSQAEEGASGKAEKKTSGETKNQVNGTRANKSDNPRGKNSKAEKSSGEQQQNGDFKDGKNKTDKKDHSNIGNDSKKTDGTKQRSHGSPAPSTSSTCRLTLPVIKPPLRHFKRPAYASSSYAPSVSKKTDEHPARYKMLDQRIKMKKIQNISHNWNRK
# [5] = biological target: Cone cGMP-specific 3',5'-cyclic phosphodiesterase subunit alpha' (Homo sapiens) (UniProt P51160); assay: Inhibition of PDE6C (unknown origin) at 100 nM using iFl-cAMP/iFl-cGMP as substrate by mobility shift assay relative to control
# [6] = biological target: Dual 3',5'-cyclic-AMP and -GMP phosphodiesterase 11A (Mus musculus) (UniProt P0C1Q2); assay: Inhibition of recombinant mouse N-terminal GST-tagged PDE11A (2 to 933 residues) expressed in baculovirus infected Sf9 cells at 100 nM using iFl-cAMP/iFl-cGMP as substrate by mobility shift assay relative to control
# [7] = Intrinsic clearance in rat liver microsomes in presence of NADP/G6P/G6P dehydrogenase/MgCl2 by LC/MS analysis; assay type: ADME, microsome; settings: read-out: CLH; procedure, shortened: as §1
# [8] = biological target: T3, cAMP and cAMP-inhibited cGMP 3',5'-cyclic phosphodiesterase 10A (Homo sapiens, UniProt Q9Y233); assay: Inhibition of recombinant human N-terminal GST-tagged PDE10A1 ( 2 to 789 residues) expressed in baculovirus infected Sf9 cells at 100 nM using iFl-cAMP/iFl-cGMP as substrate by mobility shift assay relative to control
# T3 sequence (Q9Y233 whole entry, the tested form may be a part): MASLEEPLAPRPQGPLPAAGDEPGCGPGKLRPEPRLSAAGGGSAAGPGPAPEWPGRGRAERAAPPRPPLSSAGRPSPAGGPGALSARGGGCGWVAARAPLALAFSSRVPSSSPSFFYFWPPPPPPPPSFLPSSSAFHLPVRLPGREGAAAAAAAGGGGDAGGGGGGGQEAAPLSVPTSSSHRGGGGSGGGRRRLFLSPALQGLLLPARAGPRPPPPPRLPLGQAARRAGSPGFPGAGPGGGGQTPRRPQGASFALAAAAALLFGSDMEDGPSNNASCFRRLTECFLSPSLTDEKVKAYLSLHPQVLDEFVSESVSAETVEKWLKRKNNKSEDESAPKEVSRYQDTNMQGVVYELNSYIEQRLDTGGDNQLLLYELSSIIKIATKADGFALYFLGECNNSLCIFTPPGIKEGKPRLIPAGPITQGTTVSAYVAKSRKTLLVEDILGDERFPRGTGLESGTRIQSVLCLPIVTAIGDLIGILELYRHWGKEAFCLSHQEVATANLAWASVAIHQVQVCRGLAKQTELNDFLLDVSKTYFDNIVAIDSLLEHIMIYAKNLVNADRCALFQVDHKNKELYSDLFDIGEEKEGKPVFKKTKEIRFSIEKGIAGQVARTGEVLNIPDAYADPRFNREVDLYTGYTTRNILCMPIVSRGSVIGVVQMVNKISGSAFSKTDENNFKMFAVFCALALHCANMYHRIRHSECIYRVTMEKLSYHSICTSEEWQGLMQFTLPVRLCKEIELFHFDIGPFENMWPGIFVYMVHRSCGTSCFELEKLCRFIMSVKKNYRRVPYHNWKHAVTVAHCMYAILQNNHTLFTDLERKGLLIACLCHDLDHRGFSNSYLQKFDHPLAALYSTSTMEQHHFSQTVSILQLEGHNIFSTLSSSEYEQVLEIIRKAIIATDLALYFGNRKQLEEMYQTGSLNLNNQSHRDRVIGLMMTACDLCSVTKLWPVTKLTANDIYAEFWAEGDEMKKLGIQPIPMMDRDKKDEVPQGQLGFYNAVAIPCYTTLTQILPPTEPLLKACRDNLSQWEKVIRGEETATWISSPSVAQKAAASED
# [9] = Intrinsic clearance in mouse liver microsomes in presence of NADP/G6P/G6P dehydrogenase/MgCl2/metabolic phase 2 co-factor by LC/MS analysis; assay type: ADME, microsome; settings: read-out: CLH
# Procedure, shortened: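 Mouse liver microsomes incubated with both phase 1 and phase 2 co-factors, with intrinsic clearance expressed in µl x min^-1 x mg^-1.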
# [10] = biological target: T1, High affinity cGMP-specific 3',5'-cyclic phosphodiesterase 9A; assay: Inhibition of Ca2+/calmodulin-induced recombinant human full length N-terminal GST-tagged PDE9A2 expressed in baculovirus infected Sf9 cells using cGMP as substrate pretreated for 10 mins followed by substrate addition and measured after 60 mins by kinase-Glo luminescence assay
# Procedure, shortened: (§2)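 Selectivity screen run as a PDE-Glo enzymatic-activity luminescence assay, with IC50 values determined against each counter-screen PDE isoform.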
# [11] = Intrinsic clearance in human liver microsomes in presence of NADP/G6P/G6P dehydrogenase/MgCl2 by LC/MS analysis; assay type: ADME, microsome; settings: read-out: CLH; procedure, shortened: as §1
# [12] = biological target: High affinity cAMP-specific and IBMX-insensitive 3',5'-cyclic phosphodiesterase 8A (Homo sapiens) (UniProt O60658); assay: Inhibition of recombinant full length human N-terminal GST-tagged PDE8A1 expressed in baculovirus infected Sf9 cells at 100 nM using iFl-cAMP/iFl-cGMP as substrate by mobility shift assay relative to control
# Sequence of High affinity cAMP-specific and IBMX-insensitive 3',5'-cyclic phosphodiesterase 8A (Homo sapiens) (O60658 whole entry): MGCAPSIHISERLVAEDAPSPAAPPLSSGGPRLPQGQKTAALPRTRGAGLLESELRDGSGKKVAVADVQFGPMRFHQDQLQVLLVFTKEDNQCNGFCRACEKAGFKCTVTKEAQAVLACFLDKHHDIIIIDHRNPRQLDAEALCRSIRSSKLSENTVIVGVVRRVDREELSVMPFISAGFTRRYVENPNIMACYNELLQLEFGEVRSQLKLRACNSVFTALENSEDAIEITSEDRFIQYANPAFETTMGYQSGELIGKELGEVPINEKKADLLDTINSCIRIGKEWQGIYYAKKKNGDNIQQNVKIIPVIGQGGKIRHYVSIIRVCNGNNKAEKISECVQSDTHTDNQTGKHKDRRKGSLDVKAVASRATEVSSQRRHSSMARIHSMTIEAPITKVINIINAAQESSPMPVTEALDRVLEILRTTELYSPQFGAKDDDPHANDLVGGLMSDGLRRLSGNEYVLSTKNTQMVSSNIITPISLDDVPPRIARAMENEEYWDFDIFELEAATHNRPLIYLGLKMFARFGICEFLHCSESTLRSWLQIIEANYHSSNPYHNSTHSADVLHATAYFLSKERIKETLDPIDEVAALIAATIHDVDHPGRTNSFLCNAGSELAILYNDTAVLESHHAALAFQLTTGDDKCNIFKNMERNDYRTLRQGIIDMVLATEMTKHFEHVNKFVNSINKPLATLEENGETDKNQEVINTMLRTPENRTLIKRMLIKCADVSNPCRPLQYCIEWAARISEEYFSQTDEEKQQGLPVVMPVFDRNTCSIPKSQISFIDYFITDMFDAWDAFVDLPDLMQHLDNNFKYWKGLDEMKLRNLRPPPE
# [13] = biological target: cGMP-specific 3',5'-cyclic phosphodiesterase (Homo sapiens) (UniProt O76074); assay: Inhibition of PDE5A1 (unknown origin) at 100 nM using iFl-cAMP/iFl-cGMP as substrate by mobility shift assay relative to control
# [14] = biological target: T3, cAMP and cAMP-inhibited cGMP 3',5'-cyclic phosphodiesterase 10A; assay: Inhibition of Ca2+/calmodulin-induced recombinant human full length N-terminal GST-tagged PDE10A1 expressed in baculovirus infected Sf9 cells using cAMP as substrate pretreated for 10 mins followed by substrate addition and measured after 40 mins by kinase-Glo luminescence assay; settings: read-out: IC50
# [15] = biological target: T4, cGMP-dependent 3',5'-cyclic phosphodiesterase (Rattus norvegicus) (UniProt Q01062); assay: Inhibition of rat PDE2A expressed in baculovirus infected Sf9 cells at 100 nM using iFl-cAMP/iFl-cGMP as substrate by mobility shift assay relative to control
# T4 sequence (whole entry): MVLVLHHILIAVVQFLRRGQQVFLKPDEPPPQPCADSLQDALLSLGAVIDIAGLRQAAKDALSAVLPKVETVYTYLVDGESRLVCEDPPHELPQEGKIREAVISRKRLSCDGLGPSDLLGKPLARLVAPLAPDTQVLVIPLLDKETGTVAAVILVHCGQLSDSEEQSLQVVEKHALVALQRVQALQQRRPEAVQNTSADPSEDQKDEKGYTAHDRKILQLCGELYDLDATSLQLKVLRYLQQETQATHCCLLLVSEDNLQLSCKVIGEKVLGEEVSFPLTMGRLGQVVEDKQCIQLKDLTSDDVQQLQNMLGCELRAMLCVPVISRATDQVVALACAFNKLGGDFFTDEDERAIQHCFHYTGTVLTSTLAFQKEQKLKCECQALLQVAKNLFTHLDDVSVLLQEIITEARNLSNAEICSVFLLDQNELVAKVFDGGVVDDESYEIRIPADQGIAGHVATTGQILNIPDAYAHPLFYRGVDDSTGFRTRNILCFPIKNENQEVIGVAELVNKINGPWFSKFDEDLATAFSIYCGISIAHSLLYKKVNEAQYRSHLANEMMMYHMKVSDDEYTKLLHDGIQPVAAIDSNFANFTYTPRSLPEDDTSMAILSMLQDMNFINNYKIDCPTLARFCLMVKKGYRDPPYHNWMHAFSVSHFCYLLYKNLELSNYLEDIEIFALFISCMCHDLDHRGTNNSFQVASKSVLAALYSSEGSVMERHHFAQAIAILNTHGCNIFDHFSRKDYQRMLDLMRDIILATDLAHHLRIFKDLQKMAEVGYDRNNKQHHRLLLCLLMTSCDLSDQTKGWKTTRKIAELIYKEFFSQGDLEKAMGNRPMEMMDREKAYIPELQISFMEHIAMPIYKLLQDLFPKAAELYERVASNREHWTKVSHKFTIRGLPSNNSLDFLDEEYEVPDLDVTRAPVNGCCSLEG
# [16] = biological target: T2, Dual specificity calcium/calmodulin-dependent 3',5'-cyclic nucleotide phosphodiesterase 1C; assay: Inhibition of Ca2+/calmodulin-induced full-length recombinant human N-terminal GST-tagged PDE1C expressed in baculovirus infected Sf9 insect cells using cAMP as substrate pretreated for 10 mins followed by substrate addition and measured after 30 mins by kinase-Glo luminescence assay; procedure, shortened: as §2
# [17] = biological target: 3',5'-cyclic-AMP phosphodiesterase 4B (Homo sapiens) (UniProt Q07343); assay: Inhibition of recombinant full length human N-terminal GST-tagged PDE4B1 expressed in baculovirus infected Sf9 cells at 100 nM using iFl-cAMP/iFl-cGMP as substrate by mobility shift assay relative to control
# Sequence of 3',5'-cyclic-AMP phosphodiesterase 4B (Homo sapiens) (Q07343 whole entry): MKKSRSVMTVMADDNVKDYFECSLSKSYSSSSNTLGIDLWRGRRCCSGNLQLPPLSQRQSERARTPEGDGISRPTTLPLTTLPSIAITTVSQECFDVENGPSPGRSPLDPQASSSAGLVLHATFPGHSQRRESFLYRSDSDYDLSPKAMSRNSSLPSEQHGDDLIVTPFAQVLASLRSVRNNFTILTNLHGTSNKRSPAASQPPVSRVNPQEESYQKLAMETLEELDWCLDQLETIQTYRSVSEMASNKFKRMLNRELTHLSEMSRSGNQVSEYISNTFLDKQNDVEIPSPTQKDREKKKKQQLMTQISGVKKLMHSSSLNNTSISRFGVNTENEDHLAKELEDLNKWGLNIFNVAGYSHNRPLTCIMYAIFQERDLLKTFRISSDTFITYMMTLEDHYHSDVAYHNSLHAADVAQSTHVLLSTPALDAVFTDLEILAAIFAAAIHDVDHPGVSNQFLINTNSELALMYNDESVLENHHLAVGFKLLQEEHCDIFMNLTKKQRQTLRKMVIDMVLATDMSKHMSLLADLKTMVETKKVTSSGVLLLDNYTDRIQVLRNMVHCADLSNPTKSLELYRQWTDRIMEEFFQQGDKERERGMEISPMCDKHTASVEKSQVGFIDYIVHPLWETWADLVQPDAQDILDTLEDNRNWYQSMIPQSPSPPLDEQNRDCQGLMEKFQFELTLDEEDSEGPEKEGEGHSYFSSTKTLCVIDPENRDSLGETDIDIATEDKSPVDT
# [18] = biological target: cGMP-inhibited 3',5'-cyclic phosphodiesterase 3B (Homo sapiens) (UniProt Q13370); assay: Inhibition of recombinant human N-terminal GST-tagged PDE3B (592 to end residues) expressed in baculovirus infected Sf9 cells at 100 nM using iFl-cAMP/iFl-cGMP as substrate by mobility shift assay relative to control
# [19] = Intrinsic clearance in rat liver microsomes; assay type: ADME, microsome
# [20] = biological target: T3, cAMP and cAMP-inhibited cGMP 3',5'-cyclic phosphodiesterase 10A; assay: Inhibition of PDE10 (unknown origin)
Structure (SMILES),inhibition [1] [%],inhibition [2] [%],microsomal CLint [3] [µL/min/mg],inhibition [4] [%],inhibition [5] [%],inhibition [6] [%],microsomal CLint [7] [µL/min/mg],inhibition [8] [%],microsomal CLint [9] [µL/min/mg],pIC50 [10],microsomal CLint [11] [µL/min/mg],inhibition [12] [%],inhibition [13] [%],pIC50 [14],inhibition [15] [%],pIC50 [16],inhibition [17] [%],inhibition [18] [%],CLH [19] [µL/min/mg],pIC50 [20]
Cc1ncc(C)n2nc(-c3ccn4cc(-c5ccccc5)nc4n3)nc12,26,-3,7.4,5,18,9,5.6,98,0.6,< 5.00,1.8,-1,6,7.46,9,< 5.00,4,7,–,–
Cc1ncc(C)n2nc(-c3ccc4nc(-c5ccccc5)[nH]c4c3)nc12,8,-7,–,16,-3,8,–,99,–,–,–,-4,6,–,8,–,3,-3,–,–
Cc1ncc(C)n2nc(-c3ccn4cc(-c5ccccc5)nc4c3)nc12,–,–,16.3,–,–,–,68.9,–,28.9,–,11.6,–,–,–,–,–,–,–,68.8,7.43
